Published values collected from several papers.
Compare with care: the assays were run in different laboratories.
Target: Cyclin-dependent kinase 17 (CDK17, Homo sapiens, UniProt Q00537)

SMILES | test | conditions | remaining binding [%]
CC1CCCN1c1nccc(-c2cnn3ncccc23)n1 (stereo not drawn) | binding | 1 µM | 100
Nc1ncc2c(n1)-c1c([nH]c3ccc(C#CC4CC4)cc13)CCCC2 | binding, competition with immobilised ligand | 1 µM | 85
CN(C)c1ncc(F)c(-c2cnn3ncccc23)n1 | binding | 1 µM | 97
C[C@@]1(Cc2ccc(C#N)cc2)C(=O)N(c2cc(Cl)cc(Cl)c2)c2ncc(C(=O)NC3(c4nc(C5CCC5)no4)CC3)n21 | cell-free assay, competition with immobilised ligand | 1 µM | 100
CN(C)c1nccc(-c2cnc3ncccn23)n1 | binding | 1 µM | 84
COc1cnc(Nc2cccc(S(N)(=O)=O)c2)nc1N1CCN(c2ccccc2)CC1 | binding, competition with immobilised ligand | 1 µM | 100
COc1ccc2c(c1)O[C@H](c1ccc(OC)c(OC)c1)C[C@@H]2NC(=O)C1(c2ccc3c(c2)OC(F)(F)O3)CC1 | cell-free assay, competition with immobilised ligand | 1 µM | 100
O=C(Nc1c[nH]nc1C(=O)NC1CCNCC1)c1cc(F)cc(F)c1 | binding, competition with immobilised ligand | 1 µM | 20
C=CC(=O)N1CCC(C(=O)NCC(=O)N2CCN(c3nc(-c4cnc(N)nc4C(F)F)nc(N4CCOCC4)n3)CC2)CC1 | binding, competition with immobilised ligand | 1 µM | 89
CCN1CCN(Cc2ccc(C(=O)Nc3ccc(C)c(Oc4ccc5c(c4)CC(=O)N5)c3)cc2C(F)(F)F)CC1 | binding, competition with immobilised ligand | 1 µM | 100
C[C@@H]1CN(c2cc(-c3n[nH]c4ccc(OC5(C)CC5)cc34)ncn2)C[C@H](C)O1 | cell-free assay, competition with immobilised ligand | 0.1 µM | 89
N[C@H]1CCN(c2nccc(-c3cnn4ncccc34)n2)C1 | binding | 1 µM | 100
C[C@@H](c1ccc(-n2cnc3c(N)ncnc32)cc1)N1CCc2nn(C)c(Cc3ccccc3)c2C1=O | binding, competition with immobilised ligand | 0.1 µM | 91
O=c1nc(-c2ccccn2)sc2ccccc12 | binding, competition with immobilised ligand | 1 µM | 100
O=C(c1ccc(Nc2nccc(-c3cc4ccccc4s3)n2)cc1)N1CCC(N2CCCC2)CC1 | binding, competition with immobilised ligand | 1 µM | 64
Cc1c(NC(=O)c2cc(C(N)=O)nc3cc(F)ccc23)c(C(F)(F)F)nn1Cc1ccc(C(C)(C)C)cc1 | cell-free assay, competition with immobilised ligand | 1 µM | 100
O=C(NCCCN1CCOCC1)c1ccc(Nc2ncc(Cl)c(-c3ccc(Cl)s3)n2)cc1 | binding, competition with immobilised ligand | 1 µM | 31
F[C@@H]1CCN(c2nccc(-c3cnn4ncccc34)n2)C1 | binding | 1 µM | 100
Cc1cnc(Nc2ccc(C(=O)N3CCC(N4CCCC4)CC3)cc2)nc1-c1cc2ccccc2s1 | binding, competition with immobilised ligand | 1 µM | 9.2
Cc1cnn2ncc(-c3ccnc(N(C)C)n3)c2c1 | binding | 1 µM | 100
CC(=O)N1CCC(c2ccc(C(=O)NC(=N)N)cc2C(F)(F)F)CC1 | cell-free assay, competition with immobilised ligand | 1 µM | 100
